Measured values as given in ChEMBL document CHEMBL4715822, “Structure-based lead optimization to improve antiviral potency and ADMET properties of phenyl-1H-pyrrole-carboxamide entry inhibitors targeted to HIV-1 gp120” (Eur J Med Chem, 2018).
Converted amounts (≈) assume the structure as drawn.

Assays:
[1] = Inhibition of HIV1 gp120-mediated cell-cell fusion between viral envelope expressing in human HL2/3 cells to CD4/CCR5 receptor expressing in human TZM-bl cells after 1 hr by luciferase reporter gene assay; assay type: cell-based; conditions: Human immunodeficiency virus 1, HL2/3, 1 h
[2] = Cytotoxicity against dog Cf2Th-CCR5 cells assessed as reduction in cell viability incubated for 48 hrs by XTT assay; assay type: cell-based, Canis lupus familiaris; conditions: for CC50: cf2th-ccr5, 48 h
[3] = system: Human immunodeficiency virus 1; experiment: Antiviral activity against pseudovirus HIV-1 HXB-2 harboring Env M434I mutant infected in human U87.CD4.CXCR4 cells assessed as reduction in viral infection pretreated for 30 mins before viral infection and measured after 3 days by luciferase based assay; assay type: functional, cell-based, M:B_HXB2R
In short: (§1)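 Pseudoviruses made in HEK293T by co-transfecting an Env-deleted backbone (pSG3Δenv or pNL4-3.Luc.R-.E-) with an HXB-2 Env plasmid carrying single or double substitutions; Env sequences confirmed by sequencing. Virus pretreated 30 min with graded compound, added to U87-CD4-CXCR4 cells (1 × 10⁴/well, plated overnight), incubated 3 days. Cells lysed, luciferase measured, IC50 calculated.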

[4] = Cytotoxicity against human PBMC cells assessed as reduction in cell viability incubated for 1 hr followed by complete medium addition and measured after 48 hrs by XTT assay; assay type: cell-based
[5] = system: Human immunodeficiency virus 1; experiment: Antiviral activity against HIV-1 ADA infected in human MOLT-4 cells assessed as reduction in viral transmission to TZM-bl cells incubated for 48 hrs by luciferase based assay; assay type: functional, organism-based; conditions: Human immunodeficiency virus 1, ADA, MOLT-4, 48 h
[6] = Induction viral infection in pseudovirus HIV1 ADA infected in dog Cf2Th-CCR5 cells incubated for overnight followed by pretreated for 30 mins and added to cells measured after 48 hrs by luciferase-based assay; assay type: cell-based; conditions: human immunodeficiency virus 1, cf2th-ccr5, 48.5 h
[7] = system: MT2; experiment: (§2) Cytotoxicity against human MT2 cells assessed as reduction in cell viability incubated for 4 days by XTT assay; assay type: cell-based; conditions: mt2, 96 h, time 4 day
[8] = Antiviral activity against HIV-1 3B infected in human MT2 cells assessed as reduction in viral infection pretreated for 30 mins before viral infection and measured after 4 days by ELISA based multi cycle infection assay; assay type: functional, cell-based; conditions: Human immunodeficiency virus 1, M:B_HXB2R
[9] = system: TZM; experiment: (§3) Cytotoxicity against human TZM-bl cells assessed as reduction in cell viability incubated for 3 days by XTT assay; assay type: cell-based; conditions: tzm, 72 h, time 3 day
[10] = system: Human immunodeficiency virus 1; experiment: Antiviral activity against HIV-1 HXB-2 infected in human TZM-bl cells assessed as reduction in viral infection pretreated for 30 mins before viral infection and measured after 3 days by luciferase based single cycle infection assay; assay type: functional, organism-based; conditions: Human immunodeficiency virus 1, M:B_HXB2R
[11] = as §3; assay type: cell-based; conditions: TZM-bl cells, time 3 day
[12] = as §2; assay type: cell-based; conditions: MT2 cells, time 4 day
[13] = Metabolic stability in human liver microsomes assessed as parent compound remaining at 3 uM incubated for 120 mins by LC-MS/MS analysis; assay type: ADME, Microsome; conditions: read-out: Stabilty
[14] = Apparent permeability across apical to basolateral side in human Caco2 cells incubated for 2 hrs by LC-MS/MS analysis; assay type: ADME, cell-based, Caco-2; conditions: Caco-2
In short: (§4)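 Caco-2 monolayers grown three weeks to differentiate; compound in transport buffer pH 7.4 (glucose, 10 mM HEPES, HBSS) added apical (A-B) or basal (B-A) side, with or without 100 μM verapamil; 2 h incubation, both sides sampled. Lucifer yellow 100 μM on A side checks integrity (≤2% transport). Papp = (dQ/dt)/(C0 × A); efflux ratio = Papp(B→A)/Papp(A→B).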

[15] = system: Human immunodeficiency virus 1; experiment: Antiviral activity against pseudovirus HIV-1 HXB-2 harboring Env A204D mutant infected in human U87.CD4.CXCR4 cells assessed as reduction in viral infection pretreated for 30 mins before viral infection and measured after 3 days by luciferase based assay; assay type: functional, cell-based, M:B_HXB2R; in short: as §1
[16] = Solubility in 5% DMSO at pH 7.4 at 500 uM incubated for 90 mins in shaker by spectrophotometry; assay type: physicochemical
In short: (§5)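 DMSO stock diluted to 500 μM in universal aqueous buffer pH 7.4 with 2 or 5% DMSO final; quadruplicate, 90 min shaking at room temperature in filter plate, vacuum filtered; filtrate in 20% acetonitrile read by UV absorbance at six wavelengths. Filtrate/standard ratio binned as ~500, 100–500 or <100 μM.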

[17] = Apparent permeability across basolateral to apical side in human Caco2 cells incubated for 2 hrs by LC-MS/MS analysis; assay type: ADME, cell-based, Caco-2; conditions: Caco-2; in short: as §4
[18] = system: Human immunodeficiency virus 1; experiment: Antiviral activity against pseudovirus HIV-1 HXB-2 harboring Env I424F mutant infected in human U87.CD4.CXCR4 cells assessed as reduction in viral infection pretreated for 30 mins before viral infection and measured after 3 days by luciferase based assay; assay type: functional, cell-based, M:B_HXB2R; in short: as §1
[19] = Metabolic stability in human liver microsomes assessed as intrinsic clearance at 3 uM incubated for 120 mins by LC-MS/MS analysis; assay type: ADME, Microsome; conditions: read-out: CLH
[20] = Protein binding in human plasma assessed as unbound fraction at 5 uM by LC-MS/MS analysis; assay type: ADME, cell-free
[21] = system: Human immunodeficiency virus 1; experiment: Antiviral activity against HIV-1 3B infected in human H9 cells assessed as reduction in viral transmission to TZM-bl cells incubated for 48 hrs by luciferase based assay; assay type: functional, organism-based; conditions: Human immunodeficiency virus 1, 3B, H9, 48 h
[22] = Solubility in 2 % DMSO at pH 7.4 at 500 uM incubated for 90 mins in shaker by spectrophotometry; assay type: physicochemical; in short: as §5

| Structure (SMILES) | CC50 [7] [µM] | IC50 [8] [µM] | CC50 [9] [µM] | IC50 [10] [µM] | other results |
| --- | --- | --- | --- | --- | --- |
| CC1(C)CC(NC(=O)C(=O)Nc2ccc(Cl)cc2)CC(C)(C)N1 | – | – | – | – | IC50 [1]: 9.1 µM; CC50 [2]: > 60 µM |
| NC[C@@H](NC(=O)c1ccc(-c2ccc(C(F)(F)F)cc2)[nH]1)c1ncc(CO)s1 | 32 | – | – | – | IC50 [3]: 0.97 µM; CC50 [2]: 37.7 µM; CC50 at 49 h [4]: 61 µM; IC50 [5]: 1 µM; Activity [6]: Non-Toxic |
| Cc1c(F)cc(-c2ccc(C(=O)N[C@@H](CN)c3ncc(CO)s3)[nH]2)cc1F | 27 | 0.2 | 33.2 | 0.47 | – |
| NC[C@@H](NC(=O)c1ccc(-c2cc(F)c(Cl)c(F)c2)[nH]1)c1ncc(CO)o1 | – | – | – | – | CC50 at 72 h [11]: 30.9 µM; CC50 at 96 h [12]: 44.7 µM |
| NC[C@@H](NC(=O)c1ccc(-c2cc(F)c(Cl)c(F)c2)[nH]1)c1nc(CO)cs1 | 29.6 | – | 27.7 | – | – |
| Cc1c(F)cc(-c2ccc(C(=O)N[C@@H](CN)c3nc(CO)cs3)[nH]2)cc1F | 25.5 | 0.18 | 18.5 | 0.18 | – |
| Cc1c(F)cc(-c2ccc(C(=O)N[C@H](CN)c3ncc(CO)s3)[nH]2)cc1F | 26.8 | 0.2 | 32.9 | 0.2 | – |
| NC[C@@H](NC(=O)c1ccc(-c2cc(F)c(C(F)(F)F)c(F)c2)[nH]1)c1ncc(CO)s1 | – | – | – | – | CC50 at 72 h [11]: 23.5 µM; CC50 at 96 h [12]: 15.5 µM |
| NC[C@H](NC(=O)c1ccc(-c2cc(F)c(Cl)c(F)c2)[nH]1)c1ncc(CO)s1 | – | – | – | – | CC50 at 72 h [11]: 39.5 µM; CC50 at 49 h [4]: > 60 µM; CC50 at 96 h [12]: 37 µM |
| CNC[C@H](NC(=O)c1ccc(-c2cc(F)c(Cl)c(F)c2)[nH]1)c1nc(CO)cs1 | 18.8 | 0.18 | 18 | 0.23 | – |
| CC(C)(O)c1csc([C@H](CN)NC(=O)c2ccc(-c3cc(F)c(Cl)c(F)c3)[nH]2)n1 | 16.6 | 0.25 | 28.4 | 0.23 | – |
| NC[C@@H](NC(=O)c1ccc(-c2ccc(C(F)(F)F)c(F)c2)[nH]1)c1nc(CO)c(CO)s1 | 72.4 | 2 | > 65.4 | 1.8 | – |
| COC(C)(C)c1csc([C@@H](CN)NC(=O)c2ccc(-c3cc(F)c(Cl)c(F)c3)[nH]2)n1 | 29.5 | 6.1 | 39.6 | 9.3 | – |
| CNC[C@@H](NC(=O)c1ccc(-c2ccc(C(F)(F)F)cc2)[nH]1)c1nc(CO)cs1 | 19.8 | 0.6 | 23.5 | 0.62 | – |
| NC[C@H](NC(=O)c1ccc(-c2ccc(C(F)(F)F)cc2)[nH]1)c1ncc(CO)s1 | 36 | – | 35.6 | – | – |
| NC[C@H](NC(=O)c1ccc(-c2cc(F)c(Cl)c(F)c2)[nH]1)c1nc(CO)cs1 | – | – | – | – | remaining at 2 h, 3 µM [13]: 90.4%; CC50 at 48 h ([2]; Cf2Th-CCR5 cells): > 51 µM; Papp A→B at 2 h [14]: 0.471 ×10⁻⁶ cm/s; IC50 [15]: 0.87 µM; CC50 at 72 h [11]: 42.1 µM; solubility kinetic at […], 500 µM [16]: 500 µM (≈ 206 µg/mL); Papp B→A at 2 h [17]: 17 ×10⁻⁶ cm/s; IC50 [18]: 1.3 µM; microsomal CLint at 3 µM [19]: 1.6 µL/min/mg; CC50 at 49 h [4]: 61 µM; IC50 [5]: 0.44 µM; Activity [6]: Non-Toxic; fraction unbound at 5 µM [20]: 0.00281; CC50 at 96 h [12]: 32.6 µM; IC50 [21]: 0.079 µM; solubility kinetic at […], 500 µM [22]: 100 µM (≈ 41.3 µg/mL) |

| Structure (SMILES) | CC50 [7] [µM] | IC50 [8] [µM] | CC50 [9] [µM] | IC50 [10] [µM] | other results |
| --- | --- | --- | --- | --- | --- |
| Cc1c(F)cc(-c2ccc(C(=O)N[C@H](CN)c3nc(CO)cs3)[nH]2)cc1F | 15.9 | 0.6 | 20.6 | 0.54 | – |
| NC[C@H](NC(=O)c1ccc(-c2cc(F)c(C(F)(F)F)c(F)c2)[nH]1)c1ncc(CO)s1 | – | – | – | – | CC50 at 72 h [11]: 23 µM; CC50 at 96 h [12]: 14.3 µM |
| CNC[C@@H](NC(=O)c1ccc(-c2cc(F)c(Cl)c(F)c2)[nH]1)c1nc(CO)cs1 | 24 | 0.4 | 23.8 | 0.25 | – |
| CC(C)(O)c1csc([C@@H](CN)NC(=O)c2ccc(-c3cc(F)c(Cl)c(F)c3)[nH]2)n1 | 18 | 0.8 | 27.2 | 0.56 | – |
| NC[C@@H](NC(=O)c1ccc(-c2ccc(C(F)(F)F)c(F)c2)[nH]1)c1nc(CO)cs1 | 20.5 | – | 17.3 | – | – |
| NC[C@H](NC(=O)c1ccc(-c2cc(F)c(Cl)c(F)c2)[nH]1)c1ncc(CO)o1 | – | – | – | – | CC50 at 72 h [11]: 27.7 µM; CC50 at 96 h [12]: 26.5 µM |
| NC[C@@H](NC(=O)c1ccc(-c2cc(F)c(Cl)c(F)c2)[nH]1)c1ncc(CO)s1 | – | – | – | – | CC50 at 72 h [11]: 20.6 µM; CC50 at 96 h [12]: 17.4 µM |
| NC[C@H](NC(=O)c1ccc(-c2ccc(C(F)(F)F)cc2)[nH]1)c1nc(CO)cs1 | 16.3 | 0.3 | 24.4 | 0.47 | – |
| NC[C@H](NC(=O)c1ccc(-c2cc(F)c(Cl)c(F)c2)[nH]1)c1nc(CO)c(CO)s1 | 96.7 | 3 | > 70 | 2.3 | – |
| NC[C@H](NC(=O)c1ccc(-c2ccc(C(F)(F)F)c(F)c2)[nH]1)c1nc(CO)c(CO)s1 | 92.3 | 3.6 | > 65 | 3.1 | – |
| NC[C@@H](NC(=O)c1ccc(-c2ccc(C(F)(F)F)cc2)[nH]1)c1nc(CO)cs1 | 15.1 | 1.75 | 27.6 | 0.9 | – |
| NC[C@@H](NC(=O)c1ccc(-c2ccc(C(F)(F)F)c(F)c2)[nH]1)c1ncc(CO)s1 | 21.5 | 0.24 | 18.5 | 0.2 | – |
| NC[C@H](NC(=O)c1ccc(-c2ccc(C(F)(F)F)c(F)c2)[nH]1)c1ncc(CO)s1 | 25.6 | 0.25 | 30.5 | 0.44 | – |
| NC[C@@H](NC(=O)c1ccc(-c2cc(F)c(Cl)c(F)c2)[nH]1)c1nc(CO)c(CO)s1 | 89.9 | 3.34 | 53 | 2.7 | – |
| CNC[C@H](NC(=O)c1ccc(-c2ccc(C(F)(F)F)cc2)[nH]1)c1nc(CO)cs1 | 17 | 0.1 | 22.4 | 0.31 | – |
